According to ChEMBL document CHEMBL1149360, “Synthesis of 2-amino-4-(7-azaindol-3-yl)pyrimidines as cyclin dependent kinase 1 (CDK1) inhibitors” (Bioorg Med Chem Lett, 2006):

How the values were obtained:
HeLa = assay: Antiproliferative activity against human HeLa cell line assessed as incorporation [14C]thymidine; format: functional, cell-based
Method in brief: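 HeLa cervical carcinoma cells. Proliferation was read as ¹⁴C-thymidine incorporation into cellular DNA, and the IC₅₀ for inhibition of proliferation was derived from that.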

[1] = target: Cyclin-dependent kinase 1/cyclin B (Homo sapiens, UniProt P06493); assay: Inhibition of CDK1/cyclinB by Flashplate assay; format: protein-complex assay
Method in brief: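 CDK1 complexed with cyclin B phosphorylated a biotinylated histone-H1 peptide substrate using ³³P-γ-ATP. The substrate was immobilized in a Flashplate format, and inhibition was read as reduced ³³P incorporation into the substrate.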

Row | SMILES | IC50 (HeLa) [nM] | IC50 [1] [nM]
1 | Clc1ccccc1Nc1nccc(-c2c[nH]c3ncccc23)n1 | 140 | 9
2 | Cc1cc(CCO)ccc1Nc1nccc(-c2c[nH]c3ncccc23)n1 | 11 | 0.6
3 | Cc1cc(CCN2CCCC2)ccc1Nc1nccc(-c2c[nH]c3ncccc23)n1 | 3 | 0.6
4 | COc1ccccc1Nc1nccc(-c2c[nH]c3ncccc23)n1 | 350 | –
5 | Fc1ccccc1Nc1nccc(-c2c[nH]c3ncccc23)n1 | 92 | –
6 | Oc1ccccc1Nc1nccc(-c2c[nH]c3ncccc23)n1 | 955 | –
7 | Cc1cc(CCN2CCOCC2)ccc1Nc1nccc(-c2c[nH]c3ncccc23)n1 | 3 | 1.9
8 | c1ccc(Nc2nccc(-c3c[nH]c4ncccc34)n2)cc1 | 382 | –
9 | Brc1ccccc1Nc1nccc(-c2c[nH]c3ncccc23)n1 | 95 | 13
10 | Cc1ccc(Nc2nccc(-c3c[nH]c4ncccc34)n2)cc1 | 220 | –
11 | Cc1[nH]c2ncccc2c1-c1ccnc(N[C@H]2CC[C@H](N)CC2)n1 | 130 | 280
12 | Cc1ccccc1Nc1nccc(-c2c[nH]c3ncccc23)n1 | – | 3
13 | FC(F)(F)c1ccccc1Nc1nccc(-c2c[nH]c3ncccc23)n1 | 392 | –
14 | CCc1ccccc1Nc1nccc(-c2c[nH]c3ncccc23)n1 | 292 | –
15 | Cc1cc(CCN2CCCCC2)ccc1Nc1nccc(-c2c[nH]c3ncccc23)n1 | 3 | 1

Continued, values first:

Row | IC50 (HeLa) [nM] | IC50 [1] [nM] | SMILES
16 | 1 | 2 | N[C@H]1CC[C@H](Nc2nccc(-c3c[nH]c4ncccc34)n2)CC1
17 | 8900 | – | CN(C)CCn1cc(-c2ccnc(NC3CCCCC3)n2)c2cccnc21
18 | 393 | – | CS(=O)(=O)n1cc(-c2ccnc(NC3CCCCC3)n2)c2cccnc21
19 | 368 | – | c1cnc2[nH]cc(-c3ccnc(NCC4CCCCC4)n3)c2c1
20 | 31 | – | c1cnc2[nH]cc(-c3ccnc(NC4CCCCC4)n3)c2c1
21 | 52100 | > 10000 | Cn1cc(-c2ccnc(NC3CCCCC3)n2)c2cccnc21
22 | 23 | – | CC(=O)n1cc(-c2ccnc(NC3CCCCC3)n2)c2cccnc21
